Compounds with a hit are over-represented: about 3.5% of the library has one in this group of screens.
MITF TRPM1 HTS – increases MITF-driven TRPM1 promoter luciferase signal | SK-MEL-5 TRPM1-promoter luciferase, 24 h; % of positive control, neutral wells = 0 | activation, % at 12.5 µM | hit rate 0.75% among 300,000;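 active = mean activation of at least 80% with every replicate also reaching 80%; inconclusive = mean reaches 80% but some replicate falls short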
ERAP1 inh – inhibitors of human ERAP1 aminopeptidase; Q9NZ08; recombinant ERAP1, Leu-AMC fluorescence, 60 min; inhibition, % at 10.7 µM; hit rate 0.15% among 340,000; AID 652197;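 active = mean replicate inhibition of at least 30%, or all replicates individually reaching that 30% level; inactive = mean below 30% and not every replicate reaching it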
Target sequence (Q9NZ08 whole entry, looked up): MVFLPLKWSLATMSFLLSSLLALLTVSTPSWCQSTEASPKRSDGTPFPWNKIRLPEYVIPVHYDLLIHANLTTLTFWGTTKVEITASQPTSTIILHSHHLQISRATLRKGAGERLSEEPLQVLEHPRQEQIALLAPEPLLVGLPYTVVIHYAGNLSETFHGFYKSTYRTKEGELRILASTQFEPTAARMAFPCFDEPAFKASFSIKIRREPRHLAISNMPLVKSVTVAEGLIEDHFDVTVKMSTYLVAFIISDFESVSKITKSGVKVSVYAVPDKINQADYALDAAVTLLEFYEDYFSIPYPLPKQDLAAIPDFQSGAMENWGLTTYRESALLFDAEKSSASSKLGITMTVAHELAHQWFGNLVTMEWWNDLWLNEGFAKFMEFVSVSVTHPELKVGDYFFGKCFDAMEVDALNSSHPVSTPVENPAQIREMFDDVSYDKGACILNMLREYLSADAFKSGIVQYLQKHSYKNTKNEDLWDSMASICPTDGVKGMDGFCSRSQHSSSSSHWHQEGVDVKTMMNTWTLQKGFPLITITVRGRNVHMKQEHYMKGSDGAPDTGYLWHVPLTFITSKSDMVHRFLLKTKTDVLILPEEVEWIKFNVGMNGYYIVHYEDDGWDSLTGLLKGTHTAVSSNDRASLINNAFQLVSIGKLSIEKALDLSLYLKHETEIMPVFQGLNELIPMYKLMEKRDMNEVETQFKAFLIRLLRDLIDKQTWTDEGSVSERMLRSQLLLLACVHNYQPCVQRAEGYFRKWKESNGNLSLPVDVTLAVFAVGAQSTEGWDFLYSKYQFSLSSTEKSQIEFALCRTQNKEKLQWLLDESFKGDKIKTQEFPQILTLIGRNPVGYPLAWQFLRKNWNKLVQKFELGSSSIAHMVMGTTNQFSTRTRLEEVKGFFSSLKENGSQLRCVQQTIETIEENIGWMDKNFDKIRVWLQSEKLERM
Env fusion inh – HIV envelope-mediated fusion inhibition; HeLa-JRFL Env/CEM21 cell fusion, luciferase; inhibition, % at 12.3 µM; hit rate 1.1% among 360,000; AID 651610;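 active = mean replicate inhibition score of at least 50 and every replicate individually at or above 50; inconclusive = only one of the two criteria met; inactive = mean below 50 and not all replicates reaching 50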
Cneo AK release – Cryptococcus neoformans lysis via adenylate kinase release | hit rate 0.2% among 360,000 | C. neoformans lysis, adenylate kinase release luminescence, 4 h; normalised: neutral wells 0, clomiphene wells 100 | lysis activity, % at 15 µM | AID 651654;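 active = mean lysis activity across replicates of at least 80%, whatever share of replicates individually reach that level; inactive = mean lysis activity below 80%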
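Assay system: log-phase C. neoformans yeast / Quantity: yeast cell density of 5 × 10^6 cells/mL / Medium: fresh YPD growth medium / Compound: single dose / Timing: static 4 h at 37 °C with compound, 1 h detection / Measured by: adenylate kinase release luminescence / Read-out: lysis from increased AK signal / Benchmarks: Clomiphene as positive lysis control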
esBAF inh – inhibitors of esBAF chromatin remodeling in mouse ES cells | Bmi1-luciferase knock-in reporter, 24 h; 100% = twice the neutral-well signal | reporter increase, % at 12.5 µM | hit rate 2% among 350,000; in the data active = activation above about 40%; inconclusive = no clear call, values can overlap the other calls;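 note: a rise in the Bmi1 reporter signal indicates esBAF inhibition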
Wnt bcat act – activates Wnt/beta-catenin signaling in a reporter cell assay; activator, plate reader; activation, % at 9.35 µM; hit rate 1.2% among 300,000; in the data active = activation above about 30%, passing the limit was not always enough; inconclusive = no clear call, values can overlap the other calls
Numbers stand for hits; . = inactive; ? = inconclusive; / = not tested or not shown; [ ] = another dose, or the depositor's remark.

SMILES | MITF TRPM1 HTS | ERAP1 inh | Env fusion inh | Cneo AK release | esBAF inh | Wnt bcat act
C[C@H](CO)N1C[C@H](C)[C@H](CN(C)Cc2ccc(C(=O)O)cc2)Oc2c(NC(=O)Nc3ccc4c(c3)OCO4)cccc2C1=O | / | . | . | . | . | /
COc1cccc(S(=O)(=O)N(C)C[C@@H]2Oc3ncc(C#CC(C)C)cc3C(=O)N([C@H](C)CO)C[C@@H]2C)c1 | / | . | . | . | . | /
Cc1ccc(S(=O)(=O)Nc2ccc3c(c2)CC(=O)N([C@@H](C)CO)C[C@@H](C)[C@H](CN(C)Cc2ccc(Oc4ccccc4)cc2)O3)cc1 | / | . | 72.9[16.7 µM] | . | . | /
CCc1ccc(NC(=S)NC(=O)CC(C)C)cc1 | . | . | . | / | / | 61.0
CN(C)C(=O)C[C@@H]1CC[C@H]2[C@H](COc3ccc(NC(=O)C4CCOCC4)cc3C(=O)N2C)O1 | / | . | . | . | . | /
O=C(Nc1ccc(Br)cc1)C1Cc2ccccc2O/C1=N\O (stereo unspecified) | . | . | . | . | 55.2 | .
COc1ccccc1-c1cnc2c(c1)C(=O)N([C@@H](C)CO)C[C@H](C)[C@@H](CN(C)CC1CCOCC1)O2 | / | / | / | / | . | /
Cc1noc(C)c1S(=O)(=O)Nc1ccc2c(c1)C(=O)N([C@H](C)CO)C[C@H](C)[C@H](CN(C)Cc1ccc(-c3ccccc3)cc1)O2 | / | . | . | . | . | /
CO[C@@H](CN(C)Cc1cc(F)ccc1F)[C@@H](C)CN(C(=O)Nc1ccc(F)cc1)[C@H](C)CO | / | . | / | . | . | /
Cc1cccc(Cn2nc(C)c(NC(=O)c3ccc(F)cc3)c2C)c1 | . | . | . | / | / | .
Cc1ccc(/C=C2\SC(=S)N(CCCC(=O)NNC(=O)c3ccccc3O)C2=O)cc1 | . | / | 96 | . | . | .
C=CCc1ccc(OCc2ccc(C(=O)Nc3ccc(NC(C)=O)cc3)o2)c(OC)c1 | . | . | . | . | 47 | .
CN(Cc1ccccc1)C(=O)NC1CCCCC1 | . | / | . | . | . | .
C[C@@H]1CN([C@@H](C)CO)C(=O)c2cc(C#CC3CC3)cnc2O[C@@H]1CN(C)C(=O)Nc1ccc(F)cc1 | / | . | . | . | . | /
O=C(Nc1cccnc1)OCc1ccccc1 | / | . | . | . | . | .
Cc1cc(C)c(C(N)=O)c(Nc2cccc(Cl)c2)n1 | . | . | / | . | . | .
COc1ccc(NC(=O)Nc2ccc3c(c2)C(=O)N([C@H](C)CO)C[C@H](C)[C@H](CN(C)Cc2ccc(C(F)(F)F)cc2)OCCCC[C@H](C)O3)cc1 | / | . | 64[16.7 µM] | . | . | /
Cc1ccc(COC[C@H](CC(C)C)N2CCN(C(=O)c3cccc(C(F)(F)F)c3)CCC2=O)cc1 | / | . | . | / | / | .
COc1ccccc1-c1ccc2c(c1)C(C)(Cc1ccc(OC(F)(F)F)cc1)C(=O)N2 (stereo unspecified) | / | . | ? | . | . | .
CO[C@H]1CC[C@@H]2CCN(C)C(=O)[C@@H](C)[C@H](OC)CN(C)C(=O)c3cccc(C#N)c3OC[C@@H]1O2 | / | . | . | . | . | /
Clc1ccccc1Cn1nnc(-c2ccccc2)n1 | . | . | . | / | / | .
Cc1cc(C)n(-c2nc(-c3ccc(Cl)cc3)cs2)n1 | . | / | / | . | 51 | .
C[C@H](CO)N1C[C@H](C)[C@H](CN(C)Cc2ccc(C(=O)O)cc2)OCCCC[C@H](C)Oc2ccc(NC(=O)Cc3ccccc3)cc2C1=O | / | . | . | . | . | /
COCCNC(=O)c1cc(-c2ccc(Cl)c(Cl)c2)on1 | . | . | . | . | 52.2 | .
CC(C)C[C@@H](CN(C)N=O)N(C[C@H](Cc1ccccc1)N(CCc1ccccc1)N=O)N=O | . | . | 93.7 | . | . | .
SMILES | MITF TRPM1 HTS | ERAP1 inh | Env fusion inh | Cneo AK release | esBAF inh | Wnt bcat act
CCOC(=O)c1csc(-c2ccc3c(c2)CCO3)n1 | / | . | . | . | / | 40.1
CCOC(=O)CSc1nc2cc(C)ccc2cc1C#N | . | / | . | . | 44.3 | 49.3
O=C(C[C@H]1CC[C@@H]2[C@H](COC[C@@H](O)CN2S(=O)(=O)c2ccc(F)cc2)O1)N[C@@H]1CCN(Cc2ccccc2)C1 | / | . | / | . | . | /
c1ccc(Nc2ccnc(Nc3ccccc3)n2)cc1 | . | / | . | . | 45.3 | 71.3
CC(C)NC(=O)Nc1ccc2c(c1)C(=O)N([C@@H](C)CO)C[C@@H](C)[C@@H](CN(C)C(=O)CCC(F)(F)F)OCCCC[C@H](C)O2 | / | . | . | . | / | /
CC(C)CC#Cc1ccc2c(c1)O[C@@H](CN(C)S(=O)(=O)c1cccc(F)c1)[C@@H](C)CN([C@H](C)CO)S2(=O)=O | / | . | 67.7[16.7 µM] | . | . | /
Cc1ccc(N2CS(=O)(=O)/C(=C/N(C)C)C2=O)cc1 | . | / | . | . | . | 48.8
COCC(=O)Nc1ccc2c(c1)C(=O)N(C)[C@H]1CC[C@H](CC(=O)NC3CCCC3)O[C@@H]1CO2 | / | / | . | . | . | /
Clc1ccc(OCCCN2CCCCC2)c(Br)c1 | . | . | . | . | 23 | .
COCC(=O)Nc1ccc2c(c1)C(=O)N(C)C[C@H](OC)[C@@H](C)CN(C(=O)c1ccccc1)[C@@H](C)CO2 | / | / | . | 95 | . | /
O=C(C[C@H]1CC[C@H]2[C@@H](COC[C@@H](O)CN2Cc2ccc(Oc3ccccc3)cc2)O1)Nc1nccs1 | / | . | . | . | . | /
O=C(NCC1CCCCC1)[C@@H]1[C@@H](CO)[C@@H]2Cn3c(ccc(C4=CCCC4)c3=O)[C@H]1N2 | / | . | / | . | . | /
COc1ccc(NC(=S)Nc2ccccc2)cc1 | . | . | . | . | . | .
CCn1c(SCC(=O)c2ccc(C)cc2)nnc1-c1ccoc1C | / | / | . | . | 88.4 | .
COc1ccc(/C=C2\SC(=O)N(CCNC(=O)C3CC4C=CC3C4)C2=O)cc1 (stereo unspecified) | 136 | . | . | / | / | .
Clc1ccccc1-c1ncc2ccccn12 | . | . | . | / | / | 36
C[C@H](CO)N1C[C@H](C)[C@H](CN(C)C(=O)Nc2cccc3ccccc23)OCCCC[C@H](C)Oc2ccc(NS(=O)(=O)c3cn(C)cn3)cc2C1=O | / | / | . | . | . | /
COc1ccc(NC(=S)c2ccccc2)cc1 | 83 | / | . | . | 61 | .
